Reference: ChEMBL document CHEMBL4118097, “Selective Inhibitors of Dual Leucine Zipper Kinase (DLK, MAP3K12) with Activity in a Model of Alzheimer's Disease” (J Med Chem, 2017)

Assays:
[1] = target: Mitogen-activated protein kinase kinase kinase 8 (Homo sapiens) (UniProt P41279); assay: Inhibition of recombinant GST-tagged human Cot catalytic domain (30 to 397 residues) expressed in baculovirus expression system at 1 uM by FRET assay relative to control
[2] = target: Dual specificity protein kinase CLK3 (Homo sapiens) (UniProt P49761); assay: Inhibition of full length recombinant GST-tagged human CLK3 expressed in baculovirus expression system at 1 uM by FRET assay relative to control
[3] = target: Casein kinase II subunit alpha (Homo sapiens) (UniProt P68400); assay: Inhibition of CK2alpha1 (unknown origin) at 1 uM by FRET assay relative to control
[4] = target: Casein kinase I isoform gamma-1 (Homo sapiens) (UniProt Q9HCP0); assay: Inhibition of CK1gamma1 (unknown origin) at 1 uM by FRET assay relative to control
[5] = target: Casein kinase I isoform alpha (Homo sapiens) (UniProt P48729); assay: Inhibition of CK1alpha1 (unknown origin) at 1 uM by FRET assay relative to control
[6] = target: CDK8/Cyclin C (Homo sapiens) (UniProt P49336+P24863); assay: Inhibition of recombinant full length His-tagged human CDK8/CyclinC expressed in baculovirus expression system at 1 uM by FRET assay relative to control
[7] = target: CDK7/Cyclin H/MNAT1 (Homo sapiens) (UniProt P51946+P50613+P51948); assay: Inhibition of recombinant full length His-tagged human CDK7/cyclin H/MNAT1 expressed in baculovirus expression system at 1 uM by FRET assay relative to control
[8] = target: Mitogen-activated protein kinase kinase kinase kinase 5 (Homo sapiens) (UniProt Q9Y4K4); assay: Inhibition of recombinant full length His-tagged human KHS1 expressed in baculovirus expression system at 1 uM by FRET assay relative to control
[9] = target: Homeodomain-interacting protein kinase 2 (Homo sapiens) (UniProt Q9H2X6); assay: Inhibition of recombinant GST-tagged human HIPK2 catalytic domain expressed in baculovirus expression system at 1 uM by FRET relative to control
Method in brief: (§1)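 Single-point screen at 1 μM compound in a 220-kinase panel run by Life Technologies (SelectScreen). Z′-LYTE format: phosphorylation of a labeled peptide substrate read by FRET. Values are reported as percent inhibition.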

[10] = target: Glycogen synthase kinase-3 beta (Homo sapiens) (UniProt P49841); assay: Inhibition of recombinant full length His-tagged human GSK3beta expressed in baculovirus expression system at 1 uM by FRET relative to control
[11] = target: G protein-coupled receptor kinase 5 (Homo sapiens) (UniProt P34947); assay: Inhibition of recombinant full length GST-tagged human GRK5 expressed in baculovirus expression system at 1 uM by FRET relative to control
Method in brief: (§2)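 Single-concentration screen at 1 μM in Life Technologies SelectScreen, across a 220-kinase panel. Z′-LYTE format measures phosphorylation of a labeled peptide by FRET. Results are reported as percent inhibition.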

[12] = target: G protein-coupled receptor kinase 3 (Homo sapiens) (UniProt P35626); assay: Inhibition of recombinant full length GST-tagged human GRK3 expressed in baculovirus expression system at 1 uM by FRET relative to control; method in brief: as §2
[13] = target: Receptor-type tyrosine-protein kinase FLT3 (Homo sapiens) (UniProt P36888); assay: Inhibition of recombinant His-tagged human FLT3 cytoplasmic domain expressed in baculovirus expression system at 1 uM by FRET assay relative to control; method in brief: as §1
[14] = target: Receptor tyrosine-protein kinase erbB-2 (Homo sapiens) (UniProt P04626); assay: Inhibition of recombinant His-tagged human ErbB2 cytoplasmic domain expressed in baculovirus expression system at 1 uM by FRET assay relative to control; method in brief: as §1
[15] = target: Phosphorylase b kinase gamma catalytic chain, liver/testis isoform (Homo sapiens) (UniProt P15735); assay: Inhibition of recombinant full length GST-tagged human PHKgamma2 expressed in baculovirus expression system at 1 uM by FRET assay relative to control; method in brief: as §2
[16] = target: Phosphorylase b kinase gamma catalytic chain, skeletal muscle/heart isoform (Homo sapiens) (UniProt Q16816); assay: Inhibition of recombinant full length GST-tagged human PHKgamma1 expressed in baculovirus expression system at 1 uM by FRET assay relative to control; method in brief: as §2
[17] = target: Serine/threonine-protein kinase Nek4 (Homo sapiens) (UniProt P51957); assay: Inhibition of recombinant full length GST-tagged human NEK4 expressed in baculovirus expression system at 1 uM by FRET assay relative to control; method in brief: as §2
[18] = target: Serine/threonine-protein kinase Nek1 (Homo sapiens) (UniProt Q96PY6); assay: Inhibition of recombinant full length GST-tagged human NEK1 expressed in baculovirus expression system at 1 uM by FRET assay relative to control; method in brief: as §2
[19] = target: Tyrosine-protein kinase receptor TYRO3 (Homo sapiens) (UniProt Q06418); assay: Inhibition of recombinant full length GST-tagged human Rse cytoplasmic domain (451 to 890 residues) expressed in baculovirus expression system at 1 uM by FRET assay relative to control; method in brief: as §2
[20] = target: Macrophage-stimulating protein receptor (Homo sapiens) (UniProt Q04912); assay: Inhibition of recombinant GST-tagged human Ron cytoplasmic domain ([…] to 1400 residues) expressed in baculovirus expression system at 1 uM by FRET assay relative to control; method in brief: as §1
[21] = target: Rho-associated protein kinase 2 (Homo sapiens) (UniProt O75116); assay: Inhibition of recombinant N-terminal GST-tagged human ROCK2 catalytic domain (1 to 552 residues) expressed in baculovirus expression system at 1 uM by FRET assay relative to control; method in brief: as §2
[22] = target: MAP kinase-activated protein kinase 5 (Homo sapiens) (UniProt Q8IW41); assay: Inhibition of full length recombinant His-tagged human PRAK expressed in baculovirus expression system at 1 uM by FRET assay relative to control
[23] = target: High affinity nerve growth factor receptor (Homo sapiens, UniProt P04629); assay: Inhibition of recombinant His-tagged human TrkA cytoplasmic domain (441 to 796 residues) expressed in baculovirus expression system by FRET assay
[24] = target: Mitogen-activated protein kinase 9 (Homo sapiens, UniProt P45984); assay: Inhibition of recombinant full length His-tagged human JNK2 ([…]) expressed in baculovirus expression system at by FRET assay
[25] = target: Muscarinic acetylcholine receptor M3 (Homo sapiens) (UniProt P20309); assay: Binding affinity to recombinant human M3 acetylcholine receptor at 10 uM relative to control
Method in brief: (§3)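 Broad radioligand-binding and enzyme screening panel covering 42 targets (biogenic amine and neuropeptide receptors, ion channels, neurotransmitter transporters, acetylcholinesterase). Single test concentration of 10 μM. Results expressed as binding relative to control, with a hit defined as >50% of control.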

Homo sapiens = species: Homo sapiens; assay: Binding affinity to PDE rolipram binding site (unknown origin) receptor at 10 uM relative to control; method in brief: as §3
[26] = target: Sodium-dependent serotonin transporter (Homo sapiens) (UniProt P31645); assay: Binding affinity to 5HT transporter (unknown origin) at 10 uM relative to control; method in brief: as §3

Sequence of Casein kinase II subunit alpha (Homo sapiens) (P68400 whole entry, looked up, canonical isoform): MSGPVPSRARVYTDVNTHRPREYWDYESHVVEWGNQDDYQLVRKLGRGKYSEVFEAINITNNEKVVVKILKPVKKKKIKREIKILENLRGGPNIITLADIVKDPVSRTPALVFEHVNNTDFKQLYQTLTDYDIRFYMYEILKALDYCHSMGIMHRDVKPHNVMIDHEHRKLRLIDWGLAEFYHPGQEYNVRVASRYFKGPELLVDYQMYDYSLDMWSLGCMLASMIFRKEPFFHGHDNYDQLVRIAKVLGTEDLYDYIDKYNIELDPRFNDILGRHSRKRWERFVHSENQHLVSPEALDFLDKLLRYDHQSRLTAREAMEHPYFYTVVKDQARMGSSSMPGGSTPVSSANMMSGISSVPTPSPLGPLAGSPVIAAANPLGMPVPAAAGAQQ
Sequence of Tyrosine-protein kinase receptor TYRO3 (Homo sapiens) (Q06418 whole entry, the tested form may be a part): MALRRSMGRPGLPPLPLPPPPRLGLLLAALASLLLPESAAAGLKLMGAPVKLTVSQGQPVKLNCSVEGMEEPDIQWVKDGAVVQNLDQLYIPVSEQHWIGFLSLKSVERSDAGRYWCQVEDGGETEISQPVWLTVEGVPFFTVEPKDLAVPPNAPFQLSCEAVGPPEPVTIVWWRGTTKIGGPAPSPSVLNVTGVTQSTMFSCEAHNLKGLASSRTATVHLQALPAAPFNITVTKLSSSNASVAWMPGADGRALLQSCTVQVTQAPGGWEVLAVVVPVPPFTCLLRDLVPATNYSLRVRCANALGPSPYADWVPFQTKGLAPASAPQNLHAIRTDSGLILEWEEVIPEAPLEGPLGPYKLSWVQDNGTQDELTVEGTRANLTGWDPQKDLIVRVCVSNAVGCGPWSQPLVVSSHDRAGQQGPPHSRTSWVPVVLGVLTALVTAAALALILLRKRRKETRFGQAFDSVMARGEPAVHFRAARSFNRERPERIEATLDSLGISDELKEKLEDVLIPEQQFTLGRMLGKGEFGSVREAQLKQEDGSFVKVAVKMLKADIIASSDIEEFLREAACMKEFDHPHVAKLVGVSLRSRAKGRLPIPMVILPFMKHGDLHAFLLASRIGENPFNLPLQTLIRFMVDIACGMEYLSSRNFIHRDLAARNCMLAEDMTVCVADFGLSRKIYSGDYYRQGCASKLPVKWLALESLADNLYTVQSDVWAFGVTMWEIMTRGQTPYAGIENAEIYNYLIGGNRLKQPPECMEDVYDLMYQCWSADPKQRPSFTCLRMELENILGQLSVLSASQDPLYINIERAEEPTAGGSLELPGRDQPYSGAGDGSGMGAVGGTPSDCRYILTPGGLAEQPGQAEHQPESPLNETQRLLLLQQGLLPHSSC
Sequence of Mitogen-activated protein kinase kinase kinase 8 (Homo sapiens) (P41279 whole entry, the tested form may be a part): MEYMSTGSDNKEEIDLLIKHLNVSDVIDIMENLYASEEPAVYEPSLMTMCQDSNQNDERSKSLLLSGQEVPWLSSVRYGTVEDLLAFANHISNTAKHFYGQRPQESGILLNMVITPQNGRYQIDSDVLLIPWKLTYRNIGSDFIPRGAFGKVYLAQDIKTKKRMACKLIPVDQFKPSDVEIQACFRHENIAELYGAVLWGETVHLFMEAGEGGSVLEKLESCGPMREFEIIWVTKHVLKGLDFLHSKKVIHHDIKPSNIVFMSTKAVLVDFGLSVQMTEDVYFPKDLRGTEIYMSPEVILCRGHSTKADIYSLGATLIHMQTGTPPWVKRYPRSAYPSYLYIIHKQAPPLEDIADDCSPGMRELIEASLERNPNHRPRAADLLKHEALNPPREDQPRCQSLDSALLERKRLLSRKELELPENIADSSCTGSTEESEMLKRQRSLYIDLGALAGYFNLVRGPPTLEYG
Sequence of Macrophage-stimulating protein receptor (Homo sapiens) (Q04912 25-304 limits assumed): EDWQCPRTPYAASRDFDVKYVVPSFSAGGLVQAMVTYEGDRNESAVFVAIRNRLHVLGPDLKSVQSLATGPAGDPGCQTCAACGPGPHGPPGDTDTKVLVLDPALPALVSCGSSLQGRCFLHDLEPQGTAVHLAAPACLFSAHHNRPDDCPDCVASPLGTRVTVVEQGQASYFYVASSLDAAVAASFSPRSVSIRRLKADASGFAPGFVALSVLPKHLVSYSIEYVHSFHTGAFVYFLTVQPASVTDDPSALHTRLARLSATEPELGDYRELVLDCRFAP
Sequence of Macrophage-stimulating protein receptor (Homo sapiens) (Q04912 310-1400 limits assumed): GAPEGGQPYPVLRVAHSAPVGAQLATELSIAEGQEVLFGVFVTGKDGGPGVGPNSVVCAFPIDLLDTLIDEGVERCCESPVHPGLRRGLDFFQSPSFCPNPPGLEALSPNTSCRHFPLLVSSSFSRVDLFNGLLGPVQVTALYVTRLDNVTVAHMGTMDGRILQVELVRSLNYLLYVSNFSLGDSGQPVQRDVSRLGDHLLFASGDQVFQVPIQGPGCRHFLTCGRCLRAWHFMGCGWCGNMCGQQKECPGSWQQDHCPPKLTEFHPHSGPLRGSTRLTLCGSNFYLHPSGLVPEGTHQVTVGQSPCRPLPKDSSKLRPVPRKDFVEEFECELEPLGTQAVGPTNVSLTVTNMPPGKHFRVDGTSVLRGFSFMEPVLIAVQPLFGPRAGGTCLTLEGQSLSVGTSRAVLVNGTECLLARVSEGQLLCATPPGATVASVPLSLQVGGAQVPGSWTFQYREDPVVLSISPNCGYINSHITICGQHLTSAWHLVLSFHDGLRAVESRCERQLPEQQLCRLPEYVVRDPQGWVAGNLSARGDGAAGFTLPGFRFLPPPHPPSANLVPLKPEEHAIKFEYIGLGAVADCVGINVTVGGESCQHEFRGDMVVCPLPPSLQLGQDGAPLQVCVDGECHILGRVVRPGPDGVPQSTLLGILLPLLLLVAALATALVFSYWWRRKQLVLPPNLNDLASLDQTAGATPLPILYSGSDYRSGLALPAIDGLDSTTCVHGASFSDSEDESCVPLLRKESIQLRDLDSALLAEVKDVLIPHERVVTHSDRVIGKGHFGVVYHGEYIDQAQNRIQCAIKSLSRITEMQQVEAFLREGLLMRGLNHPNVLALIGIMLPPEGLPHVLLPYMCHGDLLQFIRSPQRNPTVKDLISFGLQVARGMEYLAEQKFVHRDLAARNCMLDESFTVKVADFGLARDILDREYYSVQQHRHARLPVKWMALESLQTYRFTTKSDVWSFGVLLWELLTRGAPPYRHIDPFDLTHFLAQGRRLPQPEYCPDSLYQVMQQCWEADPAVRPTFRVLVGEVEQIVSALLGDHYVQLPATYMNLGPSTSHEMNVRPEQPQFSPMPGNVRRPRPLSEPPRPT
Sequence of Casein kinase I isoform gamma-1 (Homo sapiens) (Q9HCP0 whole entry, looked up, canonical isoform): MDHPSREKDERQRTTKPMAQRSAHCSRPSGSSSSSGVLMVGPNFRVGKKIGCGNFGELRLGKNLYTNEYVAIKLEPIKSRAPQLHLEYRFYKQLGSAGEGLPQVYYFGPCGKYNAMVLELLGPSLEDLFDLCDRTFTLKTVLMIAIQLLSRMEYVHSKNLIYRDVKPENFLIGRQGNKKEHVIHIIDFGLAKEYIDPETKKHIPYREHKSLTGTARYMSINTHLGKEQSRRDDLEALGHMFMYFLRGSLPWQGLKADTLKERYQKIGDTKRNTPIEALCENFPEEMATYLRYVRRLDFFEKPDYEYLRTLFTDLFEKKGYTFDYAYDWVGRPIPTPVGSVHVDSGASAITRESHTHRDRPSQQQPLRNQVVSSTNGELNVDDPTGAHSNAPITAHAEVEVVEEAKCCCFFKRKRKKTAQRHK
Sequence of Phosphorylase b kinase gamma catalytic chain, liver/testis isoform (Homo sapiens) (P15735 whole entry, canonical isoform): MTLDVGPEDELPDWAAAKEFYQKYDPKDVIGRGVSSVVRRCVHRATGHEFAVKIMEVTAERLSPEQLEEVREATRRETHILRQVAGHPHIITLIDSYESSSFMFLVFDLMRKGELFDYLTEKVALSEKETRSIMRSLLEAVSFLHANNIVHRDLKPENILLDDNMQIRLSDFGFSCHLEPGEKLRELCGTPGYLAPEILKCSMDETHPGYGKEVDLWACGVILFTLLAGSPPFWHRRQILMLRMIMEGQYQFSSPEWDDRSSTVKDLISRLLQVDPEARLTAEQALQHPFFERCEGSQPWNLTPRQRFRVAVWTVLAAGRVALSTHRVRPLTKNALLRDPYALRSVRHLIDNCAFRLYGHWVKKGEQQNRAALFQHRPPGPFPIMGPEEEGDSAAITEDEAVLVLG
Sequence of Mitogen-activated protein kinase kinase kinase kinase 5 (Homo sapiens) (Q9Y4K4 whole entry, looked up, the tested form may be a part): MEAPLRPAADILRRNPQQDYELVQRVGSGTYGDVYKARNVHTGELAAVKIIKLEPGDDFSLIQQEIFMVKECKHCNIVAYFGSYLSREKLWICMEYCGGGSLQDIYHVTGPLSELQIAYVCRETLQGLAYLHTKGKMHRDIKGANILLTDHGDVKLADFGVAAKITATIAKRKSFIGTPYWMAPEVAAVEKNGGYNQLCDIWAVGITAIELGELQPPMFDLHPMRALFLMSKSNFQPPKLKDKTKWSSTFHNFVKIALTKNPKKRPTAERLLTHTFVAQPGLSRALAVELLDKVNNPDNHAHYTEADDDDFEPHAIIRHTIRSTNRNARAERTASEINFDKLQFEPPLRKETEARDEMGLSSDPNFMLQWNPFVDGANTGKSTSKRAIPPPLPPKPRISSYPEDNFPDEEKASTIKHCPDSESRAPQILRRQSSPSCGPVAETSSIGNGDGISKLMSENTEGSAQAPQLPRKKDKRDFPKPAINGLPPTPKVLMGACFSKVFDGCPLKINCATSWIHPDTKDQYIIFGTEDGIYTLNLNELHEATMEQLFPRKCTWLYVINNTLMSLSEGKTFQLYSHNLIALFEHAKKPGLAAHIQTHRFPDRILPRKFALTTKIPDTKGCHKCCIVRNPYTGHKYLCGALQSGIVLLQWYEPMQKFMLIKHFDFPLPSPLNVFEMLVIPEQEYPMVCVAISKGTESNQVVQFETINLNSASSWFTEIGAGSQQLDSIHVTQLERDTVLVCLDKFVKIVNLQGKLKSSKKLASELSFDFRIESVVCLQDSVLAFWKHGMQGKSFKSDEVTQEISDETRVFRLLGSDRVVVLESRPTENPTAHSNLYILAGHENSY

Row | SMILES | inhibition [1] | inhibition [2] | inhibition [3] | inhibition [4] | inhibition [5] | inhibition [6] | inhibition [7] | inhibition [8] | inhibition [9] | inhibition [10] | inhibition [11] | inhibition [12] | inhibition [13] | inhibition [14] | inhibition [15] | inhibition [16] | inhibition [17] | inhibition [18] | inhibition [19] | inhibition [20] | other results
1 | CC(C)n1nc(-c2cnc(N)c(OC(F)(F)F)c2)cc1[C@H]1[C@@H]2CN(C3COC3)C[C@@H]21 | 14.3% | 5.9% | 1.5% | 8.4% | -0.3% | 9.9% | 28.6% | 25.1% | 18% | 11.3% | -1.3% | -2.3% | 52.5% | -0.8% | 1.7% | 4% | 0.1% | 5.7% | 11.2% | 5.9% | inhibition [21]: 7.2%; inhibition [22]: 8.1%; IC50 [23]: 1.55 µM; IC50 [24]: > 10 µM; Activity [25]: > 50%; Activity (Homo sapiens): > 50%; Activity [26]: > 50%
2 | Nc1ncc(-c2cc([C@H]3[C@@H]4CN(C5COC5)C[C@@H]43)n(CC3CC3)n2)cc1C(F)(F)F | 3.4% | -3.6% | 3.5% | 2% | 1.1% | 2.4% | 15.7% | 22.2% | 14.9% | 1.3% | -8.1% | 0.5% | 66.5% | -5.4% | 3.8% | 3% | 2.4% | 3.6% | 11.3% | 0.6% | inhibition [21]: -7.5%; inhibition [22]: -0.8%; IC50 [23]: 0.383 µM; IC50 [24]: > 10 µM; Activity [25]: > 50%; Activity (Homo sapiens): > 50%; Activity [26]: > 50%
